We go through 2 compounds from ChEMBL document CHEMBL1122480, “Synthesis and pharmacological studies of 4,4-disubstituted piperidines: a new class of compounds with potent analgesic properties” (J Med Chem, 1983).

Assay [1] has as its system Mus musculus. Kind of assay: Analgesic activity using PQW test, oral administration. The settings on record: Mus musculus, po; read-out: ED50. The class given is functional. The method in brief:
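Oral drug in mice, followed by phenylbenzoquinone-induced writhing. Analgesia is scored as fewer abdominal contractions in a group of five animals than in a control group. ED50 is the dose that reduces contractions by 50%, estimated graphically by the Litchfield method. Otherwise the percentage of animals showing analgesia is given.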

Assay [2] has as its system Mus musculus. As to the kind of experiment: Analgesic activity in tail flick test, oral administration. The class given is functional. The method in brief:
(§1)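 Mouse tail-flick test against a noxious heat stimulus (D'Amour–Smith method), with drug given by the stated route. […] Where no exact ED50 was obtained, the percentage of animals showing analgesia is reported.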

Assay [3] concerns Mus musculus. Kind of assay: Analgesic activity in tail flick test, subcutaneous administration. Type of assay: functional. A digest of the protocol: as §1
Assay [4] relates to Mus musculus. As to the kind of experiment: 5 HTP (5-hydroxytryptophan) antagonism in mouse 0.5 hr after subcutaneous administration (0.01-0.3 dose range). Type of assay: functional. The settings on record: sc. The method in brief:
(§2)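 Mice received drug sc over the stated dose range, then DL-5-hydroxytryptophan to induce head twitches. ED50 is the dose that cut the mean number of head twitches by 50% versus a saline-treated control group (N = 5-10). It was estimated graphically by the Litchfield method.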

Assay [5] deals with T1, Opioid receptor (Rattus norvegicus, UniProt P33533+P34975+P33535). As to the kind of experiment: Inhibition of [3H]naloxone binding to rat brain membrane with 100 mM NaCl.
Assay [6] concerns the target T1, Opioid receptor. As to the kind of experiment: Inhibition of [3H]-Naloxone binding to rat brain membrane without NaCl.
Assay [7] addresses T2, Serotonin (5-HT) receptor (Homo sapiens) (UniProt P30939+P41595+Q13639+P28222+P46098+P08908+P28221+P28223+P28335+P28566+P34969+P50406+P47898+A5X5Y0+O95264+Q70Z44+Q8WXA8). As to the kind of experiment: Serotonin antagonism in guinea pig 0.5 hr after oral administration. Type of assay: functional, organism-based. Conditions: Cavia porcellus; target entry is the homologue from another species. A digest of the protocol:
(§3)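 Guinea pigs were protected against a lethal serotonin dose, per the cited Roemer and Weidmann method. Test substance was given subcutaneously or orally, as named in each line. Protection was assessed at the stated interval after dosing (0.5, 6 or 24 h). ED50 (mg/kg) was estimated graphically by the Litchfield method.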

For assay [8], the target named is T2, Serotonin (5-HT) receptor (Homo sapiens). As to the kind of experiment: Serotonin antagonism in guinea pig 0.5 hr after subcutaneous administration. The settings on record: Cavia porcellus; target entry is the homologue from another species. The class given is functional, organism-based. A digest of the protocol: as §3
Assay [9] shares this target. Kind of assay: Serotonin antagonism in guinea pig 24 hr after oral administration. The class given is functional, organism-based. Conditions: Cavia porcellus; target entry is the homologue from another species. The method in brief: as §3
Assay [10] has the same target. Kind of assay: Serotonin antagonism in guinea pig 24 hr after subcutaneous administration. The class given is functional, organism-based. The settings on record: Cavia porcellus; target entry is the homologue from another species. A digest of the protocol: as §3
For assay [11] the target is unchanged. As to the kind of experiment: Serotonin antagonism in guinea pig 6 hr after oral administration. The class given is functional, organism-based. The settings on record: Cavia porcellus; target entry is the homologue from another species. A digest of the protocol:
as §3

Assay [12] has the same target. As to the kind of experiment: Serotonin antagonism in guinea pig 6 h after subcutaneous administration. Type of assay: functional, organism-based. The settings on record: Cavia porcellus; target entry is the homologue from another species. The method in brief:
as §3

Assay [13] relates to Mus musculus. Kind of assay: 5 HTP (5-hydroxytryptophan) antagonism in mouse 0.5 h after subcutaneous administration (0.03-0.1 dose range). Type of assay: functional. The settings on record: sc. The method in brief:
as §2

As for `CC(C(=O)N(C)C1CCCCC1)C1(O)CCN(CCc2ccccc2Cl)CC1.O=C(O)/C=C\C(=O)O` (stereo in doubt; 15), the ED50 in the assay with Mus musculus [1] is 10.8 mg/kg; in the assay with Mus musculus [2], 22 mg/kg; in the assay with Mus musculus [3] it was 3.2 mg/kg; in the assay on Mus musculus [4], 0.07 mg/kg. In addition, the IC50 was 0.45 µM at Opioid receptor [5] and 0.045 µM on Opioid receptor [6].

Consider `CN(C(=O)C(C)(C)C1(O)CCN(CCc2ccccc2Cl)CC1)C1CCCCC1` [PIPRADIMADOL], for which the ED50 in the assay on Mus musculus [1] was 26 mg/kg; with Mus musculus [2] (Mus musculus, Tail, po, read-out: ED50) it was above 100 mg/kg; in the assay with Mus musculus [3] (Mus musculus, Tail, sc, read-out: ED50), 21 mg/kg; in [7] it was 0.103 mg/kg; in assay [8] it was 0.055 mg/kg; in assay [9], 0.135 mg/kg. Besides, the ED50 in assay [10] was above 0.1 mg/kg; in [11] it was 0.14 mg/kg; in [12], 0.05 mg/kg; in the assay with Mus musculus [13] it was 0.1 mg/kg. Further, the results for the IC50 at Opioid receptor [5] and at Opioid receptor [6] were 0.825 µM and 0.55 µM, respectively.
